According to ChEMBL document CHEMBL1687922, “Dipeptidyl peptidase IV dependent water-soluble prodrugs of highly lipophilic bicyclic nucleoside analogues” (J Med Chem, 2011):
pEC50: −log10 of the molar value. ≈ marks a conversion by molar mass, not a printed value.

Columns and labels:
Human alphaherpesvirus 3 [1] = assay: Antiviral activity against Varicella zoster virus YS infected in HEL cells assessed as reduction in virus induced cytopathicity; type: functional, organism-based; details: Human alphaherpesvirus 3, YS
Outline: (§1)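 Confluent HEL fibroblast monolayers were infected with 20 PFU of VZV (Oka or YS strain). After 1-2 h adsorption, residual virus was removed and varying compound concentrations were added. Plaque formation was scored when untreated infected controls reached completion.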

[2] = Cytotoxicity against HEL cells assessed as inhibition of cell proliferation; type: cell-based; details: human
Human alphaherpesvirus 3 [3] = assay: Antiviral activity against Varicella zoster virus OKA infected in HEL cells assessed as reduction in virus induced cytopathicity; type: functional, organism-based; details: Human alphaherpesvirus 3, OKA; outline: as §1
[4] = Chemical stability of the compound in PBS buffer at pH 7.4 assessed as compound remaining after 24 hrs by HPLC; type: physicochemical; details: read-out: Stability
Outline: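 Prodrug was held in PBS pH 7.4 at room temperature for 24 h. Percent intact prodrug was determined by HPLC.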

[5] = Cytotoxicity against HEL cells assessed as alteration of cell morphology; type: cell-based; details: human
Outline: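 Uninfected HEL fibroblasts were exposed to the test compounds. MCC is the minimal concentration giving microscopically detectable alteration of cell morphology.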

[6] = Aqueous solubility of the compound at 25 DegC after 4 hrs; type: physicochemical; details: water
[7] = Stability of the compound assessed as conversion of prodrug to 3-[(2R,4S, 5R)-4-hydroxy-5-(hydroxymethyl)oxolan-2-yl]-6-(4-pentylphenyl)furo[2, 3-d]pyrimidin-2-one in presence of Dipeptidyl-peptidase 4 and 20 % human serum; type: physicochemical
Outline: (§2)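 Prodrug at 50 μM in PBS (0.1% DMSO) at 37 °C; reaction started with purified CD26 (1.5 mU) or 20% human or bovine serum in PBS. Aliquots taken at time points were quenched in cold methanol on ice, centrifuged, and the supernatant analysed by reverse-phase RP-8 HPLC (NaH2PO4/heptanesulfonic acid pH 3.2 versus acetonitrile gradient) for prodrug, intermediates and parent.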

[8] = Stability of the compound assessed as conversion of prodrug to 3-[(2R,4S, 5R)-4-hydroxy-5-(hydroxymethyl)oxolan-2-yl]-6-(4-pentylphenyl)furo[2, 3-d]pyrimidin-2-one in presence of Dipeptidyl-peptidase 4 and 20 % bovine serum; type: physicochemical; details: cattle; outline: as §2
Caco-2 = assay: Stability in human CaCo-2 cells assessed as appearance of 3-[(2R,4S, 5R)-4-hydroxy-5-(hydroxymethyl)oxolan-2-yl]-6-(4-pentylphenyl)furo[2, 3-d]pyrimidin-2-one at the apical side of the cell; type: ADME, cell-based; details: in the assay text read “basolateral side” for “apical side”
Outline: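 CaCo-2 cells were seeded at 1.5 × 10⁵ cells/well in upper cups of dual-chamber 24-well trays in DMEM with 10% FBS and grown to confluence (~3 days). Upper medium was replaced with DMEM containing compound at 100 μM; bottom medium was replaced with PBS. Upper and bottom cups were sampled at 0-7 and 24 h into cold methanol and analysed by HPLC.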

[9] = Aqueous solubility of the compound at 25 DegC after 24 hrs; type: physicochemical; details: water
Outline: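 Thermodynamic water solubility was measured at 25 °C after 24 h, typically as the mean of two measurements (variation <20%).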

[10] = Stability of the compound assessed as conversion of prodrug to 3-[(2R,4S, 5R)-4-hydroxy-5-(hydroxymethyl)oxolan-2-yl]-6-(4-pentylphenyl)furo[2, 3-d]pyrimidin-2-one in presence of Dipeptidyl-peptidase 4 and 2.5 uM DPPIV inhibitor vildagliptin; type: physicochemical
Outline: (§3)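 Prodrug conversion by purified DPPIV/CD26 or by human, bovine or murine serum (20% in PBS) was run with varying concentrations of vildagliptin. Prodrug, intermediate and parent were quantified by HPLC.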

Mus musculus = assay: Bioavailability in mouse assessed as fold increase in 3-[(2R,4S, 5R)-4-hydroxy-5-(hydroxymethyl)oxolan-2-yl]-6-(4-pentylphenyl)furo[2, 3-d]pyrimidin-2-one level within 0 to 180 mins administered by oral gavage; type: ADME, organism-based; details: in vivo
Outline: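 Female mice received equimolar single oral gavage doses (parent […]) in 0.5% carboxymethylcellulose. Three mice per time point were sacrificed at 15, 30, 45, 60, 90, 120 and 180 min. Plasma was analysed for parent compound by HPLC with fluorescence detection, using relative peak areas. Fold increase in parent plasma levels over 0-180 min was calculated relative to the parent compound.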

[11] = Stability of the compound assessed as conversion of prodrug to 3-[(2R,4S, 5R)-4-hydroxy-5-(hydroxymethyl)oxolan-2-yl]-6-(4-pentylphenyl)furo[2, 3-d]pyrimidin-2-one in presence of Dipeptidyl-peptidase 4, 20 % bovine serum and 2.5 uM DPPIV inhibitor vildagliptin; type: physicochemical; details: cattle; outline: as §3
[12] = Stability of the compound assessed as conversion of prodrug to 3-[(2R,4S, 5R)-4-hydroxy-5-(hydroxymethyl)oxolan-2-yl]-6-(4-pentylphenyl)furo[2, 3-d]pyrimidin-2-one in presence of Dipeptidyl-peptidase 4, 20 % human serum and 2.5 uM DPPIV inhibitor vildagliptin; type: physicochemical; outline: as §3
[13] = Stability of the compound assessed as conversion of prodrug to 3-[(2R,4S, 5R)-4-hydroxy-5-(hydroxymethyl)oxolan-2-yl]-6-(4-pentylphenyl)furo[2, 3-d]pyrimidin-2-one in presence of Dipeptidyl-peptidase 4, 20 % murine serum and 2.5 uM DPPIV inhibitor vildagliptin; type: physicochemical; details: mouse; outline: as §3
[14] = Stability of the compound assessed as conversion of prodrug to 3-[(2R,4S, 5R)-4-hydroxy-5-(hydroxymethyl)oxolan-2-yl]-6-(4-pentylphenyl)furo[2, 3-d]pyrimidin-2-one in presence of Dipeptidyl-peptidase 4; type: physicochemical; outline: as §2

Compound | pEC50 (Human alphaherpesvirus 3 [1]) | CC50 [2] [µM] | pEC50 (Human alphaherpesvirus 3 [3]) | remaining at 24 h [4] [%] | MCC [5] [µM] | solubility at 4 h [6] [µg/mL] | Activity [7] | Activity [8] | Activity (Caco-2) | solubility at 24 h [9] [mg/mL] | Activity [10] | fold change (FC) (Mus musculus) | Activity [11] | Activity [12] | Activity [13] | Activity [14]
CCCCCc1ccc(-c2cc3cn([C@H]4C[C@H](O)[C@@H](COC(=O)[C@H](C)NC(=O)[C@@H]5CCCN5C(=O)[C@@H](N)C(C)C)O4)c(=O)nc3o2)cc1 | 8.52 | 44 | 8.22 | 74 | > 0.5 | 6100 (≈ 9.16 mM) | Active | Active | – | – | – | – | – | – | – | –
CCCCCc1ccc(-c2cc3cn([C@H]4C[C@H](O)[C@@H](COC(=O)[C@@H](NC(=O)[C@@H]5CCCN5C(=O)[C@@H](N)C(C)C)C(C)C)O4)c(=O)nc3o2)cc1 | 6.81 | > 100 | 7.05 | > 95 | > 2 | – | – | – | Active | 1.2 (≈ 1.73 mM) | Not Active | 13 | Not Active | Not Active | Not Active | –
CCCCCc1ccc(-c2cc3cn([C@H]4C[C@H](O)[C@@H](COC(=O)[C@@H](NC(=O)[C@@H]5CCCN5C(=O)[C@@H](N)CCCCN)C(C)C)O4)c(=O)nc3o2)cc1 | 7.66 | 29 | 7.74 | > 95 | > 5 | – | – | – | – | 55 (≈ 76.1 mM) | – | 15 | – | – | – | Active
CCCCCc1ccc(-c2cc3cn([C@H]4C[C@H](OC(=O)[C@@H](NC(=O)[C@@H]5CCCN5C(=O)[C@@H](N)C(C)C)C(C)C)[C@@H](CO)O4)c(=O)nc3o2)cc1 | 7.80 | 17 | 7.74 | > 95 | 60 | – | – | – | – | 5.2 (≈ 7.49 mM) | – | 7 | – | – | – | –
CCCCCc1ccc(-c2cc3cn([C@H]4C[C@H](OC(=O)[C@@H](NC(=O)[C@@H]5CCCN5C(=O)[C@@H](N)C(C)C)C(C)C)[C@@H](COC(=O)[C@@H](NC(=O)[C@@H]5CCCN5C(=O)[C@@H](N)C(C)C)C(C)C)O4)c(=O)nc3o2)cc1 | 6.59 | 50 | 6.90 | > 95 | > 5 | – | – | – | – | 77 (≈ 77.8 mM) | – | 12 | – | – | – | –
CCCCCc1ccc(-c2cc3cn([C@H]4C[C@H](O)[C@@H](CO)O4)c(=O)nc3o2)cc1 [CF1743] | – | – | – | – | > 20 | – | – | – | – | 0.018 (≈ 0.0452 mM) | – | – | – | – | – | –
CCCCCc1ccc(-c2cc3cn([C@H]4C[C@H](O)[C@@H](COC(=O)[C@@H](NC(=O)[C@@H]5CCCN5C(=O)[C@@H](N)CC(N)=O)C(C)C)O4)c(=O)nc3o2)cc1 | 7.07 | 56 | 7.38 | > 95 | > 5 | – | – | – | – | 39 (≈ 55 mM) | – | – | – | – | – | Active
CCCCCc1ccc(-c2cc3cn([C@H]4C[C@H](O)[C@@H](COC(=O)[C@H](Cc5ccccc5)NC(=O)[C@@H]5CCCN5C(=O)[C@@H](N)C(C)C)O4)c(=O)nc3o2)cc1 | 8.00 | 40 | 7.89 | 52 | > 0.5 | 1100 (≈ 1.48 mM) | Active | Active | – | – | – | – | – | – | – | –
CCCCCc1ccc(-c2cc3cn([C@H]4C[C@H](O)[C@@H](COC(=O)[C@H](CC(C)C)NC(=O)[C@@H]5CCCN5C(=O)[C@@H](N)C(C)C)O4)c(=O)nc3o2)cc1 | 8.22 | 31 | 8.05 | 69 | > 0.5 | 14000 (≈ 19.8 mM) | Active | Active | – | – | – | 11 | – | – | – | –
CCCCCc1ccc(-c2cc3cn([C@H]4C[C@H](O)[C@@H](COC(=O)[C@@H](NC(=O)[C@@H]5CCCN5C(=O)[C@@H](N)CC(=O)O)C(C)C)O4)c(=O)nc3o2)cc1 | 7.14 | 52 | 7.49 | > 95 | > 5 | – | Not Active | Not Active | – | 15 (≈ 21.1 mM) | – | – | – | – | – | Active
